Measurements taken from PubChem BioAssay AID493195 (Broad Institute, 2011).
Where “and” joins values, the source holds several entries; their conditions need not be identical. Equal entries are not always repeated. Calls of active or inactive are those of the source.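 The calls were made as follows: active = fitted dose curve reaching 40% activation within the tested dose range; inconclusive = no clear call, values can overlap the other calls; inactive = the rest, or activity opposite the expected rise.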

system: not listed separately; experiment: HIF pathway transcriptional activation – cell-based, luminescence, U2OS HRE-luc, dry powder, set 6, dose response (AID 493195); conditions: U2OS HRE-luciferase reporter, luminescence, HIF activation; at 38 µM (top of the series)
Method in brief: (§1)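 Test system: human U2OS osteosarcoma cells stably carrying 3×HRE-luciferase reporter. Input: 6,000 cells per well. Times: 24 h compound exposure at 37 °C. Detection: Steady-Glo luciferase luminescence.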

Q: For `Cc1ccc(CNC(=O)c2cc(-c3ccccc3)on2)cc1`, which activation is on record?
A: -0.243% (inactive)

Q: Which activation does the source give for `Cn1c(-c2ccccc2)cnc1Nc1nc(-c2ccccn2)nnc1-c1ccccc1` here?
A: -1.62% (inactive)

Q: For `O=C(NCC1CC1)c1cc(-c2ccccc2)on1`, which activation is on record?
A: 19.6% (inactive)

Q: Which activation does the source give for `CC1CN(Cc2ccc(O)c3ncccc23)CC(C)O1` (stereo unspecified) here?
A: 2.48% (inactive)

Q: For `O=C(c1cc(-c2ccccc2)on1)N1CCC(CO)CC1`, which activation is on record?
A: 0.347% (inactive)

Q: With `CN(C)CCNC(=O)c1cc(-c2ccccc2)on1` as the compound, how does the activation read?
A: 0.398% (inactive)

Q: Which activation does the source give for `CC(C)(C)OC(=O)N1CCN(Cc2ccc(O)c3ncccc23)CC1` here?
A: 9.74% (inactive)

Q: With `Cn1c(NC(=O)c2cc(-c3ccccc3)on2)nc2ccccc21` as the compound, how does the activation read?
A: -0.522% (inactive)

Q: For `O=C(NCc1ccccc1)c1cc(-c2ccccc2)on1`, which activation is on record?
A: 1.19% (inactive)

Q: For `O=C(Nc1cnc2ccccc2c1)c1cc(-c2ccccc2)on1`, which activation is on record?
A: 0.224% (inactive)

Q: Which activation does the source give for `O=C(c1cc(-c2ccccc2)on1)N1CCC(N2CCCC2)CC1` here?
A: -0.666% (inactive)

Q: Which activation does the source give for `Cc1ccc(NC(=O)c2cc(-c3ccccc3)on2)cn1` here?
A: -0.191% (inactive)

Q: Which activation does the source give for `O=C(Nc1ccc2ccccc2n1)c1cc(-c2ccccc2)on1` here?
A: -0.178% (inactive)

Q: Which activation does the source give for `Oc1ccc(CNC2CCc3ccccc32)c2cccnc12` (stereo unspecified) here?
A: 15.9% (inactive)

Q: With `O=C(NCCN1CCCCC1)c1cc(-c2ccccc2)on1` as the compound, how does the activation read?
A: 0.598% (inactive)

Q: Which activation does the source give for `O=C(NC1Cc2ccccc2C1)c1cc(-c2ccccc2)on1` here?
A: 0.84% (inactive)

Q: With `Cc1cccc(CNC(=O)c2cc(-c3ccccc3)on2)c1` as the compound, how does the activation read?
A: -0.241% (inactive)

Q: For `O=C(NCCN1CCOCC1)c1cc(-c2ccccc2)on1`, which activation is on record?
A: 20.9% (inactive)

Q: Which activation does the source give for `Oc1ccc(CN2CCc3ccccc3C2)c2cccnc12` here?
A: 5.7% (inactive)

Q: For `O=C(Nc1nc2ccccc2s1)c1cc(-c2ccccc2)on1`, which activation is on record?
A: 0.068% (inactive)

Q: For `O=C(Nc1nc(-c2ccccc2)cs1)c1cc(-c2ccccc2)on1`, which activation is on record?
A: -0.156% (inactive)

Q: For `O=C(c1cc(-c2ccccc2)on1)N1CCN(c2ccncc2)CC1`, which activation is on record?
A: -0.05% (inactive)

Q: With `O=C(Nc1nnc(-c2ccccc2)s1)c1cc(-c2ccccc2)on1` as the compound, how does the activation read?
A: -0.274% (inactive)

Q: With `N#CC1(c2ccccc2)CCN(Cc2ccc(O)c3ncccc23)CC1` as the compound, how does the activation read?
A: 7.8% (inactive)

Q: With `O=C(NCC1CCCCC1)c1cc(-c2ccccc2)on1` as the compound, how does the activation read?
A: 1.39% (inactive)

Q: For `OCC1CCN(Cc2ccc(O)c3ncccc23)CC1`, which activation is on record?
A: 44.4% (inactive)

Q: Which activation does the source give for `Cc1cccc(NC(=O)c2cc(-c3ccccc3)on2)n1` here?
A: -0.083% (inactive)

Q: For `Cc1ccccc1CNC(=O)c1cc(-c2ccccc2)on1`, which activation is on record?
A: -0.171% (inactive)

Q: Which activation does the source give for `O=C(c1cc(-c2ccccc2)on1)N1CCc2cccnc21` here?
A: -0.142% (inactive)

Q: With `O=C(NC1CCc2ccccc2C1)c1cc(-c2ccccc2)on1` (stereo unspecified) as the compound, how does the activation read?
A: 1.01% (inactive)

Q: With `O=C(Nc1ncc2ccccc2n1)c1cc(-c2ccccc2)on1` as the compound, how does the activation read?
A: 0.873% (inactive)

Q: Which activation does the source give for `CN1CCN(C(=O)c2cc(-c3ccccc3)on2)CC1` here?
A: -0.469% (inactive)

Q: With `O=C(c1cc(-c2ccccc2)on1)N1CCC(N2CCOCC2)CC1` as the compound, how does the activation read?
A: -0.46% (inactive)

Q: Which activation does the source give for `O=C(Nc1cn2ccccc2n1)c1cc(-c2ccccc2)on1` here?
A: 0.943% (inactive)

Q: With `CC(C)(C)CCNC(=O)c1cc(-c2ccccc2)on1` as the compound, how does the activation read?
A: 9.01% (inactive)

Q: For `O=C(NCCCO)c1cc(-c2ccccc2)on1`, which activation is on record?
A: 16.3% (inactive)

Q: For `O=C(Nc1ncc(-c2ccccc2)o1)c1cc(-c2ccccc2)on1`, which activation is on record?
A: -0.076% (inactive)

Q: Which activation does the source give for `Cn1c(-c2ccccc2)cnc1NC(=O)c1cc(-c2ccccc2)on1` here?
A: -0.441% (inactive)

system: U2OS HRE-luciferase reporter, luminescence, HIF activation; experiment: as above; conditions: not given
Method in brief: as §1

Q: For `c1ccc(-c2nnc(-c3ccccn3)nc2Nc2cnc3ccccc3n2)cc1`, which AC40 is on record?
A: 7.11 µM

Q: For `c1ccc(-c2nnc(-c3ccccn3)nc2NCCCN2CCOCC2)cc1`, which AC40 is on record?
A: 10.7 µM

Q: For `c1ccc(-c2nnc(-c3ccccn3)nc2N2CCN(c3ccncc3)CC2)cc1`, which AC40 is on record?
A: 7.78 µM

Q: With `CN(C)c1nc(-c2ccccn2)nnc1-c1ccccc1` as the compound, how does the AC40 read?
A: 10.5 µM

Q: For `c1ccc(-c2nnc(-c3ccccn3)nc2Nc2nc3ccccc3s2)cc1`, which AC40 is on record?
A: 5.02 µM

Q: Which AC40 does the source give for `c1ccc(-c2cccc(CNc3nc(-c4ccccn4)nnc3-c3ccccc3)c2)cc1` here?
A: 1.27 µM

Q: For `c1ccc(-c2nnc(-c3ccccn3)nc2NCCN2CCOCC2)cc1`, which AC40 is on record?
A: 11.6 µM

Q: For `Cc1ccccc1CNc1nc(-c2ccccn2)nnc1-c1ccccc1`, which AC40 is on record?
A: 4.31 µM

Q: For `c1ccc(-c2nnc(-c3ccccn3)nc2NCCc2ccccn2)cc1`, which AC40 is on record?
A: 10.1 µM

Q: For `c1ccc(-c2ccc(CNc3nc(-c4ccccn4)nnc3-c3ccccc3)cc2)cc1`, which AC40 is on record?
A: 0.917 µM

Q: Which AC40 does the source give for `O=C(NCCCn1ccnc1)c1cc(-c2ccccc2)on1` here?
A: 26.5 µM

Q: With `Oc1ccc(CNC2Cc3ccccc3C2)c2cccnc12` as the compound, how does the AC40 read?
A: 32.6 µM

Q: Which AC40 does the source give for `C[C@H](Nc1nc(-c2ccccn2)nnc1-c1ccccc1)C1CCCCC1` here?
A: 2.23 µM

Q: For `c1ccc(-c2nnc(-c3ccccn3)nc2N2CCC(C3CCCCC3)C2)cc1` (stereo unspecified), which AC40 is on record?
A: 1.78 µM

Q: For `CCCCNC(=O)c1cc(-c2ccccc2)on1`, which AC40 is on record?
A: 28.5 µM

Q: Which AC40 does the source give for `COc1cccc(CNc2nc(-c3ccccn3)nnc2-c2ccccc2)c1` here?
A: 2.43 µM

Q: For `c1ccc(-c2nnc(-c3ccccn3)nc2N2CCC(c3ccccc3)C2)cc1` (stereo unspecified), which AC40 is on record?
A: 1.54 µM

Q: For `CC(C)(C)CCNc1nc(-c2ccccn2)nnc1-c1ccccc1`, which AC40 is on record?
A: 3.35 µM and 1.68 µM

Q: Which AC40 does the source give for `c1ccc(-c2nnc(-c3ccccn3)nc2NCC2CC2)cc1` here?
A: 7.2 µM

Q: For `C[C@@H](Nc1nc(-c2ccccn2)nnc1-c1ccccc1)C1CCCCC1`, which AC40 is on record?
A: 4.3 µM

Q: For `CC(Nc1nc(-c2ccccn2)nnc1-c1ccccc1)c1ccccc1` (stereo unspecified), which AC40 is on record?
A: 2.53 µM

Q: Which AC40 does the source give for `c1ccc(-c2nnc(-c3ccccn3)nc2N2CCC(N3CCOCC3)CC2)cc1` here?
A: 8.15 µM

Q: Which AC40 does the source give for `CC(C)(C)c1ccc(CNc2nc(-c3ccccn3)nnc2-c2ccccc2)cc1` here?
A: 1.13 µM

Q: For `COc1ccc(CNc2nc(-c3ccccn3)nnc2-c2ccccc2)cc1`, which AC40 is on record?
A: 2.51 µM

Q: Which AC40 does the source give for `Cc1ccc(Nc2nc(-c3ccccn3)nnc2-c2ccccc2)cn1` here?
A: 9.36 µM

Q: For `Cc1ccc(CNc2nc(-c3ccccn3)nnc2-c2ccccc2)cc1C`, which AC40 is on record?
A: 1.48 µM

Q: For `Oc1ccc(CN2CCC(Cc3ccccc3)CC2)c2cccnc12`, which AC40 is on record?
A: 26.5 µM

Q: With `Oc1ccc(CN2CCc3ccccc3C2)c2cccnc12` as the compound, how does the AC40 read?
A: 5.32 µM

Q: For `c1ccc(CCNc2nc(-c3ccccn3)nnc2-c2ccccc2)cc1`, which AC40 is on record?
A: 2.14 µM

Q: Which AC40 does the source give for `OCCCNc1nc(-c2ccccn2)nnc1-c1ccccc1` here?
A: 16.7 µM

Q: For `COc1ccccc1N1CCN(Cc2ccc(O)c3ncccc23)CC1`, which AC40 is on record?
A: 33 µM

Q: For `Clc1cccc(CNc2nc(-c3ccccn3)nnc2-c2ccccc2)c1`, which AC40 is on record?
A: 1.87 µM

Q: With `Oc1ccc(CN2CCC3CCCCC3C2)c2cccnc12` (stereo unspecified) as the compound, how does the AC40 read?
A: 21.3 µM

Q: Which AC40 does the source give for `c1ccc(-c2nnc(-c3ccccn3)nc2NCc2ccccn2)cc1` here?
A: 18.5 µM

Q: Which AC40 does the source give for `Cc1cccc(Nc2nc(-c3ccccn3)nnc2-c2ccccc2)n1` here?
A: 11.2 µM

Q: For `C=CCNc1nc(-c2ccccn2)nnc1-c1ccccc1`, which AC40 is on record?
A: 6.56 µM

Q: For `c1ccc(CNc2nc(-c3ccccn3)nnc2-c2ccccc2)cc1`, which AC40 is on record?
A: 5.43 µM

Q: Which AC40 does the source give for `c1ccc(-c2nnc(-c3ccccn3)nc2NCC2CCOCC2)cc1` here?
A: 18.3 µM

Q: Which AC40 does the source give for `OCC1CCN(c2nc(-c3ccccn3)nnc2-c2ccccc2)CC1` here?
A: 18.8 µM

Q: With `O=C(NCCCCO)c1cc(-c2ccccc2)on1` as the compound, how does the AC40 read?
A: 24.2 µM

Q: For `c1ccc(-c2nnc(-c3ccccn3)nc2NCC2CCCCC2)cc1`, which AC40 is on record?
A: 4.15 µM

Q: With `c1ccc(-c2csc(Nc3nc(-c4ccccn4)nnc3-c3ccccc3)n2)cc1` as the compound, how does the AC40 read?
A: 24.6 µM

Q: For `c1ccc(-c2nnc(-c3ccccn3)nc2NCc2cccnc2)cc1`, which AC40 is on record?
A: 20.7 µM

Q: With `Cc1cccc(CNc2nc(-c3ccccn3)nnc2-c2ccccc2)c1` as the compound, how does the AC40 read?
A: 3.83 µM

Q: For `c1ccc(-c2nnc(Nc3nc(-c4ccccn4)nnc3-c3ccccc3)s2)cc1`, which AC40 is on record?
A: 4.75 µM

Q: With `CN1CCN(c2nc(-c3ccccn3)nnc2-c2ccccc2)CC1` as the compound, how does the AC40 read?
A: 15.8 µM

Q: Which AC40 does the source give for `c1ccc(-c2cnc(Nc3nc(-c4ccccn4)nnc3-c3ccccc3)s2)cc1` here?
A: 31.4 µM

Q: Which AC40 does the source give for `Cc1ccc(CNc2nc(-c3ccccn3)nnc2-c2ccccc2)cc1` here?
A: 2.72 µM
